Laboratory results reported in ChEMBL document CHEMBL1126759, “Potent HIV protease inhibitors: the development of tetrahydrofuranylglycines as novel P2-ligands and pyrazine amides as P3-ligands” (J Med Chem, 1993).

Legend:
[1] = target: Human immunodeficiency virus type 1 protease (Human immunodeficiency virus 1) (UniProt Q72874); experiment: Tested for inhibitory concentration against spread of HIV-1 in MT-4 human T-lymphoid cells infected with IIIb isolate; format: functional, cell-based
Outline: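 MT-4 cells grown in RPMI-1640 with 10% inactivated FBS, 4 mM glutamine and penicillin/streptomycin at 37 °C under CO2. Cells were pretreated 24 h with serially diluted compound (DMSO stock), then infected at 250 000 cells/mL, MOI 0.01. Compound was refreshed every 2–3 days. CIC was read by anti-HIV-1 immunofluorescence (complete block of spread, 7–24 days) or p24 ELISA (>95% reduction).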

[2] = target: Human immunodeficiency virus type 1 protease (Human immunodeficiency virus 1, UniProt Q72874); experiment: Tested for inhibitory concentration against HIV-1 protease
[3] = target: Human immunodeficiency virus type 2 pol protein (Human immunodeficiency virus 2, UniProt P88142); experiment: Tested for inhibitory concentration against HIV-2 protease; format: functional
Sequence of Human immunodeficiency virus type 2 pol protein (P88142 whole entry): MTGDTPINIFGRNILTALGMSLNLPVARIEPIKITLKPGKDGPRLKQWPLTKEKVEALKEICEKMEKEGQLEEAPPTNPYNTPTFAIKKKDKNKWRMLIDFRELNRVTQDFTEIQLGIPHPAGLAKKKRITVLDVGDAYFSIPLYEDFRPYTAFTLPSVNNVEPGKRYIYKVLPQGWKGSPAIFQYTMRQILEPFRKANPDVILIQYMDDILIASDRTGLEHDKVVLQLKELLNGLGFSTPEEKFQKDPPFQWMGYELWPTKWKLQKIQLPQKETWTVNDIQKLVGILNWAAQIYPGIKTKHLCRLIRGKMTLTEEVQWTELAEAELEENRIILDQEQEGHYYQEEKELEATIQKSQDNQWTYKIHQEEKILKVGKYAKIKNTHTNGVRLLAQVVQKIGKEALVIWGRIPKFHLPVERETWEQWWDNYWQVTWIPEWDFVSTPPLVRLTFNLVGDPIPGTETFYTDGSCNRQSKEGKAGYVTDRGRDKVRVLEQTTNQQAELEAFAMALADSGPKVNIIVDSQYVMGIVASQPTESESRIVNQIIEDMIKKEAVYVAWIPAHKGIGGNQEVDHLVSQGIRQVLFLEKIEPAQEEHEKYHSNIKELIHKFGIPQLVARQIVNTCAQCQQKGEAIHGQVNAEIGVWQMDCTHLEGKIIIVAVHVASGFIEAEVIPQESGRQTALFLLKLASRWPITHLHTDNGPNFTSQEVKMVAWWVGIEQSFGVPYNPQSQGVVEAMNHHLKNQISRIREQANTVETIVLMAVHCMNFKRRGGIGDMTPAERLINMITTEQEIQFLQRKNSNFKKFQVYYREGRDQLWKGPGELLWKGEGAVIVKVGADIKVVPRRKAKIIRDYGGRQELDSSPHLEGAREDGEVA
Outline: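 HIV-2 protease (ROD) purified the same way as HIV-1 protease, which was bacterially expressed; value reported as IC50.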

## CN(C)c1ncc(C(=O)N[C@H](C(=O)N[C@@H](Cc2ccccc2)[C@H](O)CN2C[C@H]3CCCC[C@H]3C[C@H]2C(=O)NC(C)(C)C)[C@H]2CCOC2)nc1Cl
[1]
  IC95: 12 nM
[2]
  IC50: 0.06 nM

## CC(C)(C)NC(=O)[C@@H]1C[C@@H]2CCCC[C@@H]2CN1C[C@@H](O)[C@H](Cc1ccccc1)NC(=O)[C@@H](NC(=O)c1ccc2ccccc2n1)[C@H]1CCS(=O)(=O)C1
[2]
  IC50: 0.5 nM

## COC(=O)c1nc(Cl)c(N[C@H](C(=O)N[C@@H](Cc2ccccc2)[C@H](O)CN2C[C@H]3CCCC[C@H]3C[C@H]2C(=O)NC(C)(C)C)[C@H]2CCOC2)nc1N
[1]
  IC95: 3 nM
[2]
  IC50: 0.16 nM
[3]
  IC50: 24.9 nM

## CC(C)[C@H](NC(=O)c1cc(=O)c2ccccc2o1)C(=O)N[C@@H](Cc1ccccc1)[C@H](O)CN1C[C@H]2CCCC[C@H]2C[C@H]1C(=O)NC(C)(C)C
[1]
  IC95: 25 nM
[2]
  IC50: 0.15 nM

## CN1CCN(c2ncc(C(=O)N[C@H](C(=O)N[C@@H](Cc3ccccc3)[C@H](O)CN3C[C@H]4CCCC[C@H]4C[C@H]3C(=O)NC(C)(C)C)[C@H]3CCOC3)nc2Cl)CC1
[1]
  IC95: 12 nM
[2]
  IC50: 0.071 nM
[3]
  IC50: 0.18 nM

## CC(C)(C)NC(=O)[C@@H]1C[C@@H]2CCCC[C@@H]2CN1C[C@@H](O)[C@H](Cc1ccccc1)NC(=O)[C@@H](NC(=O)c1ccc2ccccc2n1)C1CCCC1
[2]
  IC50: 2.6 nM

## CC(C)(C)NC(=O)[C@@H]1C[C@@H]2CCCC[C@@H]2CN1C[C@@H](O)[C@H](Cc1ccccc1)NC(=O)[C@@H](NC(=O)c1ccc2ccccc2n1)C1CCOC1 (stereo partly specified)
[1]
  IC95: 8 nM
[2]
  IC50: 0.054 nM
[3]
  IC50: 0.24 nM

## CC(C)(C)NC(=O)[C@@H]1C[C@@H]2CCCC[C@@H]2CN1C[C@@H](O)[C@H](Cc1ccccc1)NC(=O)[C@H](CC(N)=O)NC(=O)c1ccc2ccccc2n1
[1]
  IC95: 22 nM
[3]
  IC50: 0.5 nM

## CC(C)(C)NC(=O)[C@@H]1C[C@@H]2CCCC[C@@H]2CN1C[C@@H](O)[C@H](Cc1ccccc1)NC(=O)[C@@H](NC(=O)c1ccc2ccccc2n1)[C@@H]1CCOC1
[1]
  IC95: 100 nM
[2]
  IC50: 5.4 nM

## CC(C)(C)NC(=O)[C@@H]1C[C@@H]2CCCC[C@@H]2CN1C[C@@H](O)[C@H](Cc1ccccc1)NC(=O)[C@@H](NC(=O)c1cc(=O)c2ccccc2o1)[C@H]1CCOC1
[1]
  IC95: 25 nM
[2]
  IC50: 0.11 nM

## CC(C)(C)NC(=O)[C@@H]1C[C@@H]2CCCC[C@@H]2CN1C[C@@H](O)[C@H](Cc1ccccc1)NC(=O)[C@@H](NC(=O)c1cnc2ccccc2n1)[C@H]1CCOC1
[1]
  IC95: 12 nM
[2]
  IC50: 0.12 nM

## CC(C)(C)NC(=O)[C@@H]1C[C@@H]2CCCC[C@@H]2CN1C[C@@H](O)[C@H](Cc1ccccc1)NC(=O)[C@@H](NC(=O)c1ccc2ccccc2n1)C1CCOCC1
[2]
  IC50: 67.9 nM

## CC(C)(C)NC(=O)[C@@H]1C[C@@H]2CCCC[C@@H]2CN1C[C@@H](O)[C@H](Cc1ccccc1)NC(=O)[C@@H](NC(=O)c1ccc2ccccc2n1)[C@@H]1CCSC1
[1]
  IC95: > 200 nM
[2]
  IC50: 3.3 nM

## CC(C)[C@H](NC(=O)c1cnc2ccccc2n1)C(=O)N[C@@H](Cc1ccccc1)[C@H](O)CN1C[C@H]2CCCC[C@H]2C[C@H]1C(=O)NC(C)(C)C
[2]
  IC50: 0.39 nM

## CC(C)[C@H](NC(=O)c1ccc2ccccc2n1)C(=O)N[C@@H](Cc1ccccc1)[C@H](O)CN1C[C@H]2CCCC[C@H]2C[C@H]1C(=O)NC(C)(C)C
[1]
  IC95: 100 nM
[2]
  IC50: 0.7 nM
[3]
  IC50: 3.2 nM

## CC(C)(C)NC(=O)[C@@H]1C[C@@H]2CCCC[C@@H]2CN1C[C@@H](O)[C@H](Cc1ccccc1)NC(=O)[C@@H](NC(=O)c1ccc2ccccc2n1)[C@@H]1CCS(=O)(=O)C1
[2]
  IC50: 39 nM

## CN(C)c1nc(N)c(C(=O)N[C@H](C(=O)N[C@@H](Cc2ccccc2)[C@H](O)CN2C[C@H]3CCCC[C@H]3C[C@H]2C(=O)NC(C)(C)C)[C@H]2CCOC2)nc1Cl
[1]
  IC95: 25 nM
[2]
  IC50: 0.24 nM

## CC(C)(C)NC(=O)[C@@H]1C[C@@H]2CCCC[C@@H]2CN1C[C@@H](O)[C@H](Cc1ccccc1)NC(=O)[C@@H](NC(=O)c1cnccn1)[C@H]1CCOC1
[2]
  IC50: 2.83 nM

## CC(C)(C)NC(=O)[C@@H]1C[C@@H]2CCCC[C@@H]2CN1C[C@@H](O)[C@H](Cc1ccccc1)NC(=O)[C@@H](NC(=O)c1ccc2ccccc2n1)[C@H]1CCSC1
[1]
  IC95: 50 nM
[2]
  IC50: 0.6 nM
